Assay results published in ChEMBL document CHEMBL5038657, “Discovery of Novel Inhibitors of Uridine Diphosphate-N-Acetylenolpyruvylglucosamine Reductase (MurB) from Pseudomonas aeruginosa, an Opportunistic Infectious Agent Causing Death in Cystic Fibrosis Patients” (J Med Chem, 2022).

Experiments:
Pseudomonas aeruginosa [1] = assay: Binding affinity to Pseudomonas aeruginosa MurB assessed as change in melting temperature at 1 mM by differential scanning fluorimetry
Outline: (§1)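 Recombinant Pa MurB (E. coli BL21(DE3)-expressed, SUMO tag cleaved; MurB–FAD complex) at 10 μM in 25 mM Tris–HCl pH 8.0, 150 mM NaCl, 5X SyproOrange with ligand in DMSO-d6. Ramped 25–95 °C in 0.5 °C steps of 30 s. ΔTm taken against DMSO-d6 reference, with NADP+ as positive control. Ligand at 5.0 mM run once (n = 1); at 1.0 mM run in triplicate (n = 3).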

[2] = Binding affinity to Pseudomonas aeruginosa MurB assessed as dissociation constant at 3 mM by isothermal titration calorimetry
Pseudomonas aeruginosa [3] = assay: Binding affinity to Pseudomonas aeruginosa MurB assessed as change in melting temperature at 5 mM by differential scanning fluorimetry; outline: as §1

Structure (SMILES) | ΔTm (Pseudomonas aeruginosa [1]) [°C] | Kd [2] [µM] | ΔTm (Pseudomonas aeruginosa [3]) [°C]
Cc1c(C(=O)NS(=O)(=O)Cc2ccccc2)cnn1-c1ccccc1 | 0 | – | –
O=C(O)c1cnn(Cc2cccs2)c1C(F)(F)F | 1 | – | –
CN1C(=O)C(=O)c2ccccc21 | 1 | – | 4
NC(=O)c1ccc[n+]([C@@H]2O[C@H](COP(=O)(O)OP(=O)(O)OC[C@H]3O[C@@H](n4cnc5c(N)ncnc54)[C@H](OP(=O)(O)O)[C@@H]3O)[C@@H](O)[C@H]2O)c1 | 3.5 | – | –
O=C(O)Cc1ccccc1 | 0 | – | 1
Cc1cccc(C)c1-n1c(C)cc(C(=O)O)c1C | 3 | – | –
Cc1cc(CC(=O)O)on1 | 0 | – | 1
Cc1cc(Cl)c(Cl)cc1-n1ncc(C(=O)O)c1C(F)(F)F | 5 | – | –
NCc1ccc2sccc2c1 | 0 | – | 1
Cc1cccc(C)c1-n1ncc(C(=O)NS(=O)(=O)c2ccccc2)c1C(F)(F)F | 3 | – | –
O=C(O)CCc1cccc(Cl)c1 | 0.5 | – | 1
Cc1cc(C(=O)O)c(C)n1Cc1cccs1 | 1.5 | – | 2
Cc1cc(Cl)c(Cl)cc1-n1ncc(C(=O)NS(=O)(=O)c2ccccc2)c1C(F)(F)F | 2.7 | 12 | –
Cc1c(C(=O)NCc2ccccc2)cnn1-c1ccccc1 | 0 | – | –
Cc1cc(Cl)c(Cl)cc1-n1c(C)cc(C(=O)O)c1C | 3.5 | 24.1 | –
O=C(O)COc1ccc(Cl)c(Cl)c1 | 1 | – | 1.5
Cc1cccc(C)c1-n1ncc(C(=O)NS(=O)(=O)c2cccc(Br)c2)c1C(F)(F)F | 1.3 | – | –
O=C1Nc2ccccc2C1=O | 1 | – | 3.5
NC(=O)C1=CN([C@@H]2O[C@H](COP(=O)(O)OP(=O)(O)OC[C@H]3O[C@@H](n4cnc5c(N)ncnc54)[C@H](OP(=O)(O)O)[C@@H]3O)[C@@H](O)[C@H]2O)C=CC1 | 3 | – | –
Cc1cc(C(=O)O)n[nH]1 | 0 | – | 1
O=C(O)Cc1ccc(Cl)c(Cl)c1 | 1 | – | 1.5
Cc1c(-n2c(C)cc(C(=O)O)c2C)ccc(Cl)c1Cl | 4 | – | –
NCc1ccc2[nH]ccc2c1 | 0.2 | – | 1
Cc1cc(C(=O)O)c(C)n1-c1ccc(Cl)c(Cl)c1 | 2.3 | – | –
O=C(O)c1ccc(Cl)c(Cl)c1 | 0.5 | – | 1
N#CCc1nc2ccccc2s1 | 0 | – | 1

Second part, the compound after the results:

ΔTm (Pseudomonas aeruginosa [1]) [°C] | Kd [2] [µM] | ΔTm (Pseudomonas aeruginosa [3]) [°C] | Structure (SMILES)
2.5 | – | – | O=C(O)c1cnn(-c2c(Cl)cccc2Cl)c1C(F)(F)F
0.5 | – | – | CS(=O)(=O)NC(=O)c1cnn(-c2ccccc2)c1C(F)(F)F
1 | – | – | O=C(O)c1cnn(-c2ccc(C(F)(F)F)cc2)c1C(F)(F)F
0.3 | – | – | O=C(O)c1cnn(-c2cccs2)c1C(F)(F)F
2.7 | 11.4 | – | Cc1c(-n2c(C)cc(C(=O)O)c2C(F)(F)F)ccc(Cl)c1Cl
0 | – | – | Nc1c(C(=O)O)cnn1-c1ccccc1
1 | – | – | O=C(O)c1cnn(Cc2ccccc2)c1C(F)(F)F
1.5 | – | – | Cc1cc(C(=O)O)c(C)n1-c1cccc(Cl)c1
0.3 | – | – | O=C(O)c1cnn(-c2cccnc2)c1C(F)(F)F
2 | – | – | O=C(O)c1cnn(-c2ccccc2Br)c1C(F)(F)F
2 | – | – | Cc1ccccc1-n1c(C)cc(C(=O)O)c1C
1 | – | – | O=C(O)c1cnn(-c2ccccc2C(F)(F)F)c1C(F)(F)F
2 | – | – | Cc1c(C(=O)O)cc(CCO)n1-c1ccccc1
1.5 | 148 | – | O=C(O)c1cnn(-c2ccccc2Cl)c1C(F)(F)F
2.3 | 26.1 | – | O=C(O)c1cnn(-c2ccc(Cl)c(Cl)c2)c1C(F)(F)F
1.7 | – | – | Cc1cc([N+](=O)[O-])ccc1-n1ncc(C(=O)O)c1C(F)(F)F
2 | – | – | Cc1cccc(-n2ncc(C(=O)O)c2C(F)(F)F)c1C
1 | – | – | O=C(NS(=O)(=O)c1ccccc1)c1cnn(-c2ccccc2)c1C(F)(F)F
2.3 | – | – | Cc1ccc(-n2ncc(C(=O)O)c2C(F)(F)F)c(C)c1
3.7 | 11.3 | – | Cc1c(-n2ncc(C(=O)O)c2C(F)(F)F)ccc(Cl)c1Cl

ΔTm (Pseudomonas aeruginosa [1]) [°C] | Kd [2] [µM] | ΔTm (Pseudomonas aeruginosa [3]) [°C] | Structure (SMILES)
0.5 | – | – | Cc1c(C(=O)O)nnn1-c1ccccc1
2 | 112 | – | Cc1cc(C(=O)O)c(C(F)(F)F)n1-c1ccccc1
2 | 110 | – | Cc1cc(C(=O)O)c(C)n1-c1ccccc1
0 | – | – | CCOC(=O)c1cnn(-c2ccccc2Cl)c1C(F)(F)F
0 | – | – | O=C(O)c1cnn(-c2ccncc2)c1C(F)(F)F
1 | – | – | O=C(O)c1cnn(-c2ccccc2)c1C(F)(F)F
2.5 | – | – | Cc1cccc(C)c1-n1ncc(C(=O)O)c1C(F)(F)F
0.7 | – | – | Cc1nc(C(=O)O)c(C)n1-c1ccccc1
0.5 | – | 1.5 | Cc1c(C(=O)O)cnn1-c1ccccc1
2 | 138 | – | Cc1ccc(C)c(-n2ncc(C(=O)O)c2C(F)(F)F)c1
2.5 | – | – | Cc1ccccc1-n1c(C)cc(C(=O)O)c1C(F)(F)F
1.5 | – | – | Cc1cc(C(=O)O)c(C)n1-c1ccc(Cl)cc1
4.7 | – | – | Cc1cc(Cl)c(Cl)cc1-n1c(C)cc(C(=O)O)c1C(F)(F)F
0.2 | – | – | O=C(O)c1cnn(-c2ccccc2)c1CO
1 | – | – | O=C(O)c1cnn(-c2ccccc2F)c1C(F)(F)F
2 | – | – | Cc1ccccc1-n1ncc(C(=O)O)c1C(F)(F)F
0.5 | – | – | NC(=O)c1cccc(-n2ncc(C(=O)O)c2C(F)(F)F)c1
0 | – | – | NC(=O)c1cnn(-c2ccccc2)c1C(F)(F)F
0.7 | – | – | O=C(O)c1cnn(-c2ccccc2)c1O
